From PMC4817271 (Journal of medicinal chemistry, 2015)

Assays:
[1] = Intrinsic clearance in rat liver microsomes, predicted hepatic clearance; assay type: in vitro ADME
Outline: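 Test compound was incubated with rat liver microsomes to give intrinsic clearance (CLint), which was converted to predicted hepatic clearance. Compounds were binned against hepatic blood flow: low (<1/3), moderate (1/3 to 2/3) or high (>2/3).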

[2] = target: T1, human M1 (Homo sapiens, UniProt P11229); experiment: Human M1 functional assay; assay type: cell-based; conditions: up to the highest concentration tested (30 μM)
T1 sequence (P11229 1-460): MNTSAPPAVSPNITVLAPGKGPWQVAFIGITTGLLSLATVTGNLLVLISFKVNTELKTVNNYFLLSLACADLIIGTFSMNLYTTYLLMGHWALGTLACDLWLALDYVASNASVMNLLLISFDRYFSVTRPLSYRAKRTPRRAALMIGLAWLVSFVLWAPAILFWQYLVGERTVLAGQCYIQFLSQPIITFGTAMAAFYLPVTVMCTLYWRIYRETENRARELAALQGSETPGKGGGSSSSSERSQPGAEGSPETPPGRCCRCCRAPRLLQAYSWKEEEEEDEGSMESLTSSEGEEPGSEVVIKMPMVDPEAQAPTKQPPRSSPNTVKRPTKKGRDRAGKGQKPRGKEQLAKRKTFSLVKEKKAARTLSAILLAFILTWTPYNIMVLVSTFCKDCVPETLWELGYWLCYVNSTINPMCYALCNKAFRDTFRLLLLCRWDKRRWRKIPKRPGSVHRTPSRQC

[3] = Rat IP tissue distribution; assay type: in vivo
Outline: (§1)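 Single time point tissue distribution in mice or rats (n=2). Test compound was given ip at 30 mg/kg as a fine homogeneous suspension in 10% Tween-80 in water. Brain and plasma concentrations were taken 15 min after dosing. Kp = total brain/total plasma; Kp,uu = unbound brain (brain fu × total brain)/unbound plasma (plasma fu × total plasma).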

[4] = target: P-gp (MDR1) (Homo sapiens, UniProt P08183); experiment: Permeability in MDR1-MDCK cells; assay type: in vitro ADME; conditions: dog (MDCK cells), human MDR1 expressed
Chain of P-gp (MDR1) (P08183 whole entry): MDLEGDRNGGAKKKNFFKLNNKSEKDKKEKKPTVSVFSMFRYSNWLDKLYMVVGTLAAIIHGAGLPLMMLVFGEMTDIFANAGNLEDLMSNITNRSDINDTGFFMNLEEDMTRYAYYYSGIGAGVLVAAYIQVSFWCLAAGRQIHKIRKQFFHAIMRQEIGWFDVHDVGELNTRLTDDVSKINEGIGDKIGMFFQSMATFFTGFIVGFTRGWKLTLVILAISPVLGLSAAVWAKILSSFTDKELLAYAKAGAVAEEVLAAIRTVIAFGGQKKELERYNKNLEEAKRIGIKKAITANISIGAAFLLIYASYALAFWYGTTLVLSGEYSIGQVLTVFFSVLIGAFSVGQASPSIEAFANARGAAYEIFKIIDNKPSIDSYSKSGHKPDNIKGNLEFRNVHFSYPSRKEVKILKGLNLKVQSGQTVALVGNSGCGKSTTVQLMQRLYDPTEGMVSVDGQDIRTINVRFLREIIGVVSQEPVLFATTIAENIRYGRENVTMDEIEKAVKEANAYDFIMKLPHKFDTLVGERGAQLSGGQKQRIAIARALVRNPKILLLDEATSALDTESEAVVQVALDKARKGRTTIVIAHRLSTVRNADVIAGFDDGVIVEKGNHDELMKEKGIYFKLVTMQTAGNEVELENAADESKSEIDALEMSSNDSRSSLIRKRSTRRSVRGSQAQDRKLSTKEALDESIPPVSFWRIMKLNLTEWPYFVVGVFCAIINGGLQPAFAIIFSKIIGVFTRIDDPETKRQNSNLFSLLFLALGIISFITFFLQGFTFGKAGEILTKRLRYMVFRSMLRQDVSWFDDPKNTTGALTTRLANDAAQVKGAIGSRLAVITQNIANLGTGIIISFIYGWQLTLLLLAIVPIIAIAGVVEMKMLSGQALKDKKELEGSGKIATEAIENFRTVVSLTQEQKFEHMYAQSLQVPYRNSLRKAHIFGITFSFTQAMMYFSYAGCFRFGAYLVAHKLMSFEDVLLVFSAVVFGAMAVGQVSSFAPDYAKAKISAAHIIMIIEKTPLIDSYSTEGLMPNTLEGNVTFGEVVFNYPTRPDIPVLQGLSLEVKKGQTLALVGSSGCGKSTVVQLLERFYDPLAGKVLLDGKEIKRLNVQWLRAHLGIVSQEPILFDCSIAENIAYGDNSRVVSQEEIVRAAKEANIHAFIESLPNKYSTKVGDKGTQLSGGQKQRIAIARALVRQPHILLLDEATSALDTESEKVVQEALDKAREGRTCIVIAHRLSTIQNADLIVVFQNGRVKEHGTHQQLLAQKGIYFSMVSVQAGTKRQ

[5] = Protein binding in rat brain homogenates; assay type: in vitro ADME; conditions: brain homogenate
[6] = Rat iv cassette PK tissue distribution; assay type: in vivo; conditions: 0.2 mg/kg
Outline: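 Cassette dosing in rats: iv at 0.2 mg/kg per compound, as a solution in 8% EtOH, 30% PEG 400 and 62% DMSO (2 mg/mL total), n=2. Single time point brain and plasma sampling at 15 min after dose. Kp = total brain/total plasma; Kp,uu = (brain fu × total brain)/(plasma fu × total plasma).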

[7] = system: other members of the mGlu family; experiment: Fold-shift selectivity experiments versus other mGlus; assay type: cell-based; conditions: effect of 10 μM compound on orthosteric agonist CRC
[8] = Mouse IP tissue distribution; assay type: in vivo
Outline: as §1

[9] = system: panel of 68 clinically relevant GPCRs, ion channels, kinases, and transporters; experiment: Radioligand binding assay panel; conditions: 10 μM; significant = more than 50% inhibition of radioligand binding
[10] = Rat IV PK; assay type: in vivo
Outline: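 Rats received test compound iv at 0.2 mg/kg as a solution in 9% EtOH, 38% PEG 400 and 53% DMSO (1 mg/mL dosing solution), n=2. Plasma time course gave half-life, plasma clearance and volume of distribution at steady state.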

[11] = Rat plasma protein binding; assay type: in vitro ADME
[12] = Mouse IP tissue distribution with P-gp inhibitor 109 pretreatment; assay type: in vivo
Outline: (§2)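 Mice were pretreated with the P-gp inhibitor elacridar at 20 mg/kg 1 h before the test compound. Test compound was given ip at 30 mg/kg as a fine homogeneous suspension in 10% Tween-80 in water (n=2). Brain and plasma were sampled 15 min after dosing. Kp = total brain/total plasma; Kp,uu = (brain fu × total brain)/(plasma fu × total plasma).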

[13] = system: P-gp; experiment: as above; assay type: in vivo; conditions: mouse, brain, ip, with 109 (elacridar), 20 mg/kg, dosed 1 h before compound 58
Outline: as §2

[14] = Mouse plasma protein binding; assay type: in vitro ADME
[15] = target: rat mGlu2 (Rattus norvegicus, UniProt P31421); experiment: Calcium mobilization mGlu2 assay; assay type: cell-based; conditions: for IC50: average of n ≥ 3
Chain of rat mGlu2 (P31421 19-872): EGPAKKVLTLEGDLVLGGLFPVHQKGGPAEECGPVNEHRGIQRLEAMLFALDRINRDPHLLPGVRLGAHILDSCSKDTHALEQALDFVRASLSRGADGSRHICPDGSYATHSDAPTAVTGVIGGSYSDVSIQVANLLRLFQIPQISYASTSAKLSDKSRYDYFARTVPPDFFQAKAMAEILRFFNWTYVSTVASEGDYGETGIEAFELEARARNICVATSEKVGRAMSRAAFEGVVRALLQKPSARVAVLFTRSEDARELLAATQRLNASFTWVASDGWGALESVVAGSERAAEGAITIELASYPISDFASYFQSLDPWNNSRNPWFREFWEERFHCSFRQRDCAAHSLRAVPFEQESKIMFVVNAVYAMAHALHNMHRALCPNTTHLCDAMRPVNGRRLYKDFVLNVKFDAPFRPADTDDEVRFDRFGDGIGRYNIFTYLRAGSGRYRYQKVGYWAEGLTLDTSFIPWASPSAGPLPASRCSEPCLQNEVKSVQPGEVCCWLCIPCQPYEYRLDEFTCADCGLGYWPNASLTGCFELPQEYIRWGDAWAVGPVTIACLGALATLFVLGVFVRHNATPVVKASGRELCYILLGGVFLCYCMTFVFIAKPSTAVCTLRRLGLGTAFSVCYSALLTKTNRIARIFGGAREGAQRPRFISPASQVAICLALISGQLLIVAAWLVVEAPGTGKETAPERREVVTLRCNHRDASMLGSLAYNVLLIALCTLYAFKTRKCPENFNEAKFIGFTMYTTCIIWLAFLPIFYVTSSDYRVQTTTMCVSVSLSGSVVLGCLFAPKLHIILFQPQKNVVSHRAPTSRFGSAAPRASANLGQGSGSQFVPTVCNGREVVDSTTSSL
Outline: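 Fluorescence calcium-mobilization read-out in a cell line stably co-expressing rat mGlu2 and the promiscuous G-protein Gα15. Test compound was applied up to 30 μM, and NAM activity was measured as inhibition of the glutamate response. Values are the average of n=3. LLE = pIC50 − cLogP, with cLogP calculated by software.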

[16] = Protein binding in mouse brain homogenates; assay type: in vitro ADME; conditions: brain homogenate
[17] = rat ip 30 mg/kg, 15 min after dose
[18] = mouse ip 30 mg/kg, 15 min after dose
[19] = mouse ip 30 mg/kg, 15 min after dose, 109 dosed 1 h prior at 20 mg/kg

## C[C@@H]1CN(Cc2ccc3c(c2)c(=O)c(C(N)=O)cn3-c2ccc(F)cc2)C[C@H](C)O1 [Compound 58, 6-((cis-2,6-Dimethylmorpholino)methyl)-1-(4-fluorophenyl)-4-oxo-1,4-dihydroquinoline-3-carboxamide]
[1]; binned from CLint in rat liver microsomes
  predicted hepatic clearance group: low–moderate
[1]; predicted hepatic clearance based on CLint in rat liver microsomes
  rat CLhep: 24.5 mL/min/kg
[2]
  human M1 activity: no activity
[3]; [17]
  brain concentration: 760 nM
  plasma concentration: 3900 nM
[3]; rat, brain, ip, 30 mg/kg
  Kp at 0.25 h: 0.2
  Kp uu at 0.25 h: 0.12
[3]; rat, brain, ip, 30 mg/kg, unbound brain concentration, rat ip 30 mg/kg
  concentration at 15 min: 145 nM
[4]
  Papp A→B: 1.54 ×10⁻⁶ cm/s
  Papp B→A: 79.7 ×10⁻⁶ cm/s
  efflux ratio: 52
[5]
  fraction unbound: 0.191
[5]; mouse
  fraction unbound: 0.25 to 0.3
[6]; brain
  Kp at 0.25 h: 0.32
  Kp uu at 0.25 h: 0.23
  concentration at 15 min: 18 nM
[6]; plasma
  concentration at 15 min: 56.9 nM
[7]
  activity at the other mGlus: no activity
[8]; [18]
  brain concentration: 716 nm
  plasma concentration: 1820 nm
[8]; mouse, brain, ip, 30 mg/kg
  Kp at 0.25 h: 0.39
  Kp uu at 0.25 h: 0.32
[8]; mouse, brain, ip, 30 mg/kg, brain concentration, mouse ip 30 mg/kg
  concentration at 15 min: 716 nM
[8]; mouse, brain, ip, 30 mg/kg, unbound brain concentration, mouse ip 30 mg/kg
  concentration at 15 min: 184 nM
[9]
  ancillary pharmacology, radioligand binding panel responses: no significant responses
[10]; rat iv time course study
  clearance in vivo: high clearance
[10]; rat, plasma, iv, 0.2 mg/kg
  Vd: 13.3 L/kg
  clearance: 75.8 mL/min/kg
[10]; rat, plasma, iv, 0.2 mg/kg, half-life, rat iv time course study
  half-life: ~2 h
[10]; rat, plasma, iv, 0.2 mg/kg, t1/2, rat iv 0.2 mg/kg
  half-life: 2.35 h
[11]
  unbound in rat plasma: approximately 30%
[11]; rat, plasma
  fraction unbound: 0.306
[12]; 30 mg/kg ip with P-gp inhibitor pretreatment
  unbound brain exposure relative to mGlu2 IC50: more than 5 fold
[12]; mouse ip 30 mg/kg
  increase of exposure in the brain after pretreatment with 109 (elacridar): more than 6 fold
[12]; [19]
  brain concentration: 4580 nm
  plasma concentration: 2160 nm
[13]
  Kp at 15 min: 2.1
  Kp uu at 15 min: 1.7
[14]
  fraction unbound: 0.315
[15]; LLE = pIC50 – cLogP
  LLE: 3.59
[15]; amplitude of response in presence of 30 μM test compound as percentage of maximal response (100 μM glutamate)
  % Glu max ± SEM: 1.48 ± 0.29%
[15]; mGlu2 IC50, calcium mobilization
  IC50: 207 nM
[15]; mGlu2 pIC50 ± SEM, calcium mobilization
  IC50: 204 nM
[16]
  fraction unbound: 0.257
